Assay results as given in ChEMBL document CHEMBL4706680, “Small-Molecule HSP27 Inhibitor Abolishes Androgen Receptors in Glioblastoma” (J Med Chem, 2021).
Calls of active or inactive are those of the source. The calls are words filed in the database; no cut-off is given here.

How the values were obtained:
[1] = Toxicity in CD1 mouse assessed as effect on lymphocyte at 80 mg/kg/day, ip administered thrice weekly by hematology analyzer; type: organism-based; settings: in vivo, 72 h, time 3 day
In short: (§1)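 Male CD-1 mice, four per group, given 80 mg/kg in PBS IP three times weekly; vehicle DMSO. Mice were euthanized when toxicity signs appeared, otherwise at day 10. Body weight was recorded at first and last dosing days. Non-fasted cardiac blood was taken after euthanasia for an automated hematology analyzer.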

[2] = Toxicity in CD1 mouse assessed as effect on MCHC count at 80 mg/kg/day, ip administered thrice weekly by hematology analyzer; type: organism-based; settings: in vivo, 72 h, time 3 day; in short: as §1
A 172 = test: Antiproliferative activity against human A 172 cells assessed as reduction in cell viability incubated for 48 hrs by MTT assay; type: functional, cell-based; settings: A 172, 48 h
In short: (§2)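 MTT assay; 3000 cells/well in RPMI 1640 or DMEM with 10% FBS, seeded 24 h, then exposed 48 h to a range of concentrations in DMSO (final ≤0.1%); vehicle controls. MTT 1 mg/mL for 2 h at 37 °C, dye dissolved in DMSO, absorbance 570 nm; eight replicates; IC50 by nonlinear regression.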

[3] = Toxicity in CD1 mouse assessed as effect on WBC count at 80 mg/kg/day, ip administered thrice weekly by hematology analyzer; type: organism-based; settings: in vivo, 72 h, time 3 day; in short: as §1
[4] = Toxicity in CD1 mouse assessed as effect on eosinophil count at 80 mg/kg/day, ip administered thrice weekly by hematology analyzer; type: organism-based; settings: in vivo, 72 h, time 3 day; in short: as §1
[5] = Toxicity in CD1 mouse assessed as effect on neutrophils count at 80 mg/kg/day, ip administered thrice weekly by hematology analyzer; type: organism-based; settings: in vivo, 72 h, time 3 day; in short: as §1
[6] = Toxicity in CD1 mouse assessed as induction of dehydration at 80 mg/kg/day, ip administered thrice weekly and observed at day 5 to 7; type: organism-based; settings: in vivo, 72 h, time 3 day; in short: as §1
U-251 = test: Antiproliferative activity against human U-251 cells assessed as reduction in cell viability incubated for 48 hrs by MTT assay; type: functional, cell-based; settings: U-251, 48 h; in short: as §2
[7] = Toxicity in CD1 mouse assessed as effect on MPV at 80 mg/kg/day, ip administered thrice weekly by hematology analyzer; type: organism-based; settings: in vivo, 72 h, time 3 day; in short: as §1
[8] = Toxicity in CD1 mouse assessed as effect on monocytes at 80 mg/kg/day, ip administered thrice weekly by hematology analyzer; type: organism-based; settings: in vivo, 72 h, time 3 day; in short: as §1
[9] = Toxicity in CD1 mouse assessed as effect on hematocrit count at 80 mg/kg/day, ip administered thrice weekly by hematology analyzer; type: organism-based; settings: in vivo, 72 h, time 3 day; in short: as §1
T98G = test: Antiproliferative activity against human T98G cells overexpressing AR assessed as reduction in cell viability incubated for 48 hrs by MTT assay; type: functional, cell-based; in short: as §2
[10] = Toxicity in CD1 mouse assessed as decrease in body weight at 80 mg/kg/day, ip administered thrice weekly and observed at day 5 to 7; type: organism-based; settings: in vivo, 72 h, time 3 day; in short: as §1
[11] = Toxicity in CD1 mouse assessed as effect on PLT at 80 mg/kg/day, ip administered thrice weekly by hematology analyzer; type: organism-based; settings: in vivo, 72 h, time 3 day; in short: as §1
[12] = Toxicity in CD1 mouse assessed as effect on MCH count at 80 mg/kg/day, ip administered thrice weekly by hematology analyzer; type: organism-based; settings: in vivo, 72 h, time 3 day; in short: as §1
[13] = Toxicity in CD1 mouse assessed as effect on MCV count at 80 mg/kg/day, ip administered thrice weekly by hematology analyzer; type: organism-based; settings: in vivo, 72 h, time 3 day; in short: as §1
[14] = Toxicity in CD1 mouse assessed as effect on RDW-CV at 80 mg/kg/day, ip administered thrice weekly by hematology analyzer; type: organism-based; settings: in vivo, 72 h, time 3 day; in short: as §1
U-87 MG = test: Antiproliferative activity against human U87 cells assessed as reduction in cell viability incubated for 48 hrs by MTT assay; type: functional, cell-based, U-87MG ATCC; in short: as §2
[15] = Toxicity in CD1 mouse assessed as effect on RBC count at 80 mg/kg/day, ip administered thrice weekly by hematology analyzer; type: organism-based; settings: in vivo, 72 h, time 3 day; in short: as §1
[16] = Toxicity in CD1 mouse assessed as reduction in food consumption at 80 mg/kg/day, ip administered thrice weekly and observed at day 5 to 7; type: organism-based; settings: in vivo, 72 h, time 3 day; in short: as §1
[17] = Toxicity in CD1 mouse assessed as effect on hemoglobin count at 80 mg/kg/day, ip administered thrice weekly by hematology analyzer; type: organism-based; settings: in vivo, 72 h, time 3 day; in short: as §1
[18] = Toxicity in CD1 mouse assessed as effect on basophil count at 80 mg/kg/day, ip administered thrice weekly by hematology analyzer; type: organism-based; settings: in vivo, 72 h, time 3 day; in short: as §1
[19] = Toxicity in CD1 mouse assessed as decrease in body weight at 80 mg/kg/day, ip administered thrice weekly and measured at day 10; type: organism-based; settings: in vivo, 72 h, time 3 day; in short: as §1
[20] = Toxicity in CD1 mouse assessed as acute pain at 80 mg/kg/day, ip administered thrice weekly and measured at day 10; type: organism-based; settings: in vivo, 72 h, time 3 day; in short: as §1
[21] = Dissociation constant, pKa of the compound; type: physicochemical
[22] = target: Heat shock protein beta-1 (Homo sapiens) (UniProt P04792); settings: T98G, dose 10.0 nM, time 12.0 hrs
Sequence of Heat shock protein beta-1 (Homo sapiens) (P04792 whole entry): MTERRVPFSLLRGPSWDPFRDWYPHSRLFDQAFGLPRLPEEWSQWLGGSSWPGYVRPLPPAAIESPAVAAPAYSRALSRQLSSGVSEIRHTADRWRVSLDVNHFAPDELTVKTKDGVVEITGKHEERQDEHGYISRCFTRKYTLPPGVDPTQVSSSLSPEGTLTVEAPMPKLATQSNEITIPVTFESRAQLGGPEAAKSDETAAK

Structure (SMILES) | Activity [1] | Activity [2] | IC50 (A 172) [nM] | Activity [3] | Activity [4] | Activity [5] | Activity [6] | IC50 (U-251) [nM] | Activity [7] | Activity [8] | Activity [9] | IC50 (T98G) [nM] | Activity [10] | Activity [11] | Activity [12] | Activity [13] | Activity [14] | IC50 (U-87 MG) [nM] | Activity [15] | Activity [16] | further results
CCS(=O)(=O)N(C)c1ccc(NC(=O)c2ccc(OC)cc2)cc1OCc1cc(OC)ccc1OC | Non-Toxic | Non-Toxic | 8.21 | Non-Toxic | Non-Toxic | Non-Toxic | Toxic | 6.97 | Non-Toxic | Non-Toxic | Non-Toxic | 5.71 | Toxic | Non-Toxic | Non-Toxic | Non-Toxic | Non-Toxic | 7.83 | Non-Toxic | Toxic | Activity [17]: Non-Toxic; Activity [18]: Non-Toxic
CCS(=O)(=O)Nc1ccc(NC(=O)c2ccc(OC)cc2)cc1OCc1cc(OC)ccc1OC | – | – | 11.9 | – | – | – | – | 6.39 | – | – | – | 4.87 | Non-Toxic | – | – | – | – | 6.74 | – | – | Activity [19]: Non-Toxic; Activity [20]: Non-Toxic
CS(=O)(=O)Nc1ccc([N+](=O)[O-])cc1Oc1ccccc1 [NIMESULIDE] | – | – | – | – | – | – | – | – | – | – | – | – | – | – | – | – | – | – | – | – | pKa [21]: 5.93
COc1ccc(C(=O)Nc2ccc(N(C)S(C)(=O)=O)c(OCc3cc(OC)ccc3OC)c2)cc1 | Non-Toxic | Non-Toxic | 3.13 | Non-Toxic | Non-Toxic | Non-Toxic | Toxic | 1.57 | Non-Toxic | Non-Toxic | Non-Toxic | 1.85 | Toxic | Non-Toxic | Non-Toxic | Non-Toxic | Non-Toxic | 3.05 | Non-Toxic | Toxic | Activity [17]: Non-Toxic; Activity [18]: Non-Toxic
C[C@]12CCC(=O)C[C@@H]1CC[C@@H]1[C@@H]2CC[C@]2(C)[C@@H](O)CC[C@@H]12 | – | – | – | – | – | – | – | – | – | – | – | – | – | – | – | – | – | – | – | – | inhibition [22]: inactive
